Measurements: ChEMBL document CHEMBL3232944 (Bioorg Med Chem Lett, 2014)

Experiments:
[1] = tested on: RAW264.7; assay: Cytotoxicity against mouse RAW264.7 cells assessed as cell viability at >10 uM after 24 hrs by MTT assay in presence of LPS; format: cell-based; conditions: raw264.7, 24 h
Outline: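 RAW 264.7 cells plated at 10⁵ cells/well, exposed to various concentrations of compound in the presence of LPS for 24 h. Viability read by colorimetric MTT assay. At least three independent experiments.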

[2] = molecular target: T1, Prostaglandin G/H synthase 1 (Ovis aries, UniProt P05979); assay: Inhibition of ovine COX-1 assessed as decrease in PGH2 production using arachidonic acid as substrate treated with enzyme for 10 mins prior to substrate challenge for 2 mins by enzyme immunoassay
T1 sequence (P05979 whole entry): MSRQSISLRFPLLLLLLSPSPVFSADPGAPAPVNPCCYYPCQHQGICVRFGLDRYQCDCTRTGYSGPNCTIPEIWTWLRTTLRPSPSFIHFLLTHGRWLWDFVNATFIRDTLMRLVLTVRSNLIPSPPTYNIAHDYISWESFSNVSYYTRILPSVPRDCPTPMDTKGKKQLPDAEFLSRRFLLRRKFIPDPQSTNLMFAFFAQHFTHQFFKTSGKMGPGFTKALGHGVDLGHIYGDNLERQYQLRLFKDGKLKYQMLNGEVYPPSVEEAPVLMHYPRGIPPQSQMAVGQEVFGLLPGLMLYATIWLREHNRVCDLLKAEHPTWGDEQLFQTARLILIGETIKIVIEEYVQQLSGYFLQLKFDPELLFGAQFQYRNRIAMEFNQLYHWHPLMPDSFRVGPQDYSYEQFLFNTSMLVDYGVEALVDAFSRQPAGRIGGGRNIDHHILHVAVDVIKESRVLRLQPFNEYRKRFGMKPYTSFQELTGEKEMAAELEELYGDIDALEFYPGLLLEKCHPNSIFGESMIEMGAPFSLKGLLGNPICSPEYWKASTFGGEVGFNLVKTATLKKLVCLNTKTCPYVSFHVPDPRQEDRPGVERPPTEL
Outline: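 Ovine COX-1 was mixed with test compound at various concentrations plus heme and held 10 min at 37 °C. Arachidonic acid was then added and the reaction ran another 2 min at 37 °C. PGH₂ was reduced with SnCl₂, and the resulting PGF₂α was quantified by EIA using a broadly specific prostaglandin antibody. Boiled (3 min) enzyme served as background and compound-free samples as control. IC50 taken from at least three experiments.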

Row | Structure (SMILES) | Activity [1] | IC50 [2] [µM]
1 | Cc1ccc(C2=C(c3ccc(S(N)(=O)=O)cc3)C(=O)NC2=O)cc1 | Non-toxic | > 100
2 | COc1ccc(C2=C(c3ccc(S(N)(=O)=O)cc3)C(=O)NC2=O)cc1 | Non-toxic | > 100
3 | NS(=O)(=O)c1ccc(C2=C(c3ccc(Cl)cc3)C(=O)NC2=O)cc1 | Non-toxic | > 100
4 | CN1C(=O)C(c2ccccc2)=C(c2ccc(S(N)(=O)=O)cc2)C1=O | Non-toxic | > 1
5 | Cc1ccc(C2=C(c3ccc(S(N)(=O)=O)cc3)C(=O)N(C)C2=O)cc1 | Non-toxic | > 1
6 | COc1ccc(C2=C(c3ccc(S(N)(=O)=O)cc3)C(=O)N(C)C2=O)cc1 | Non-toxic | > 1
7 | CN1C(=O)C(c2ccc(Cl)cc2)=C(c2ccc(S(N)(=O)=O)cc2)C1=O | Non-toxic | > 1
8 | NS(=O)(=O)c1ccc(C2=C(c3ccccc3)C(=O)NC2=O)cc1 | Non-toxic | 127
